Test results from ChEMBL document CHEMBL1128221 (J Med Chem, 1995).
The source made the active and inactive calls. The rule behind the calls is not given here.

B1: Carboxypeptidase G2 (Pseudomonas aeruginosa (strain ATCC 15692 / PAO1 / 1C / PRS 101 / LMG12228)), Q9I056 (protein)
chain: MHARRLPRLLPLALAFLLSPAAFAADTPAAELLRQAEAERPAYLDTLRQLVAVDSGTGQAEGLGQLSALLAERLQALGAQVRSAPATPSAGDNLVATLDGTGSKRFLLMIHYDTVFAAGSAAKRPFREDAERAYGPGVADAKGGVAMVLHALALLRQQGFRDYGRITVLFNPDEETGSAGSKQLIAELARQQDYVFSYEPPDRDAVTVATNGIDGLLLEVKGRSSHAGSAPEQGRNAILELSHQLLRLKDLGDPAKGTTLNWTLARGGEKRNIIPAEASAEADMRYSDPAESERVLADARKLTGERLVADTEVSLRLDKGRPPLVKNPASQRLAETAQTLYGRIGKRIEPIAMRFGTDAGYAYVPGSDKPAVLETLGVVGAGLHSEAEYLELSSIAPRLYLTVALIRELSAD

Tests used:
LoVo = experiment: Cytotoxicity against colorectal tumor cell line LoVo 1 hour after incubation.; assay type: functional, cell-based; conditions: Homo sapiens
Summary of the method: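 LoVo colorectal cells (2.5 × 10^3/well) were exposed to a range of prodrug or parent drug concentrations for 1 h, then washed. The cells were grown a further 3 days at 37 °C, fixed, and stained with sulforhodamine B to measure cellular protein. Treated wells were compared with untreated controls to give IC50. The ratio is prodrug IC50 over drug IC50.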

[1] = target: T1, Carboxypeptidase G2 (Pseudomonas aeruginosa (strain ATCC 15692 / PAO1 / 1C / PRS 101 / LMG12228)) (UniProt Q9I056); experiment: (§1) Ability to act as substrate for Carboxypeptidase G2
T1 sequence (whole entry): B1 chain
Summary of the method: (§2)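 CPG2 cleavage of the glutamate oxycarbonyl/carbamoyl bond was followed spectrophotometrically. Prodrug and drug were scanned at 200–350 nm, and the wavelength of maximal absorbance difference was chosen. Initial rates of conversion were measured over a range of prodrug and CPG2 concentrations. KM and Vmax came from Michaelis–Menten fits. kcat was Vmax divided by the CPG2 concentration in the reaction.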

[2] = target: T1, Carboxypeptidase G2 (Pseudomonas aeruginosa (strain ATCC 15692 / PAO1 / 1C / PRS 101 / LMG12228)); experiment: Ratio of kcat/Km for carboxypeptidase G2 activity; summary of the method: as §2
[3] = Half life was reported; assay type: ADME
Summary of the method: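 Hydrolysis of the chloroethyl mustard groups was measured in phosphate buffer, pH 7.4, at 37 °C. Products were separated by HPLC on a 25 cm ODS column. t1/2 was calculated with a standard kinetic program. The method was not applied to bromo, iodo or mesyl mustards.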

[4] = target: T1, Carboxypeptidase G2 (Pseudomonas aeruginosa (strain ATCC 15692 / PAO1 / 1C / PRS 101 / LMG12228)); experiment: (§3) Ability to act as substrate for Carboxypeptidase G2; Not substrate; summary of the method: as §2
[5] = target: T1, Carboxypeptidase G2 (Pseudomonas aeruginosa (strain ATCC 15692 / PAO1 / 1C / PRS 101 / LMG12228)); experiment: Ratio of kcat/Km for carboxypeptidase G2; Not substrate; summary of the method: as §2
[6] = target: T1, Carboxypeptidase G2 (Pseudomonas aeruginosa (strain ATCC 15692 / PAO1 / 1C / PRS 101 / LMG12228)); experiment: (§4) Ability to act as substrate for Carboxypeptidase G2; unstable; summary of the method: as §2
[7] = target: T1, Carboxypeptidase G2 (Pseudomonas aeruginosa (strain ATCC 15692 / PAO1 / 1C / PRS 101 / LMG12228)); experiment: Ratio of kcat/Km for carboxypeptidase G2; unstable; summary of the method: as §2
[8] = substrate: CC(C)c1cc(OC(=O)N[C@@H](CCC(=O)O)C(=O)O)ccc1N(CCCl)CCCl; experiment: as §1; summary of the method: as §2
[9] = substrate: O=C(O)CC[C@H](NC(=O)Nc1ccc(N(CCCl)CCCl)c(Cl)c1)C(=O)O; experiment: as §1; summary of the method: as §2
[10] = substrate: O=C(O)CC[C@H](NC(=O)Nc1ccc(N(CCCl)CCCl)c(F)c1)C(=O)O; experiment: as §1; summary of the method: as §2
[11] = substrate: O=C(O)CC[C@H](NC(=O)Oc1ccc(N(CCCl)CCCl)cc1Cl)C(=O)O; experiment: as §1; summary of the method: as §2
[12] = substrate: O=C(O)CC[C@H](NC(=O)Oc1ccc(N(CCBr)CCBr)cc1)C(=O)O; experiment: as §1; summary of the method: as §2
[13] = substrate: Cc1cc(OC(=O)N[C@@H](CCC(=O)O)C(=O)O)ccc1N(CCCl)CCCl; experiment: as §1; summary of the method: as §2
[14] = substrate: O=C(O)CC[C@H](NC(=O)Oc1ccc(N(CCI)CCI)cc1)C(=O)O; experiment: as §1; summary of the method: as §2
[15] = substrate: N#Cc1cc(NC(=O)N[C@@H](CCC(=O)O)C(=O)O)ccc1N(CCCl)CCCl; experiment: as §1; summary of the method: as §2
[16] = substrate: Cc1cc(N(CCCl)CCCl)ccc1OC(=O)N[C@@H](CCC(=O)O)C(=O)O; experiment: as §1; summary of the method: as §2
[17] = substrate: O=C(O)CC[C@H](NC(=O)Nc1ccc(N(CCBr)CCBr)c(F)c1)C(=O)O; experiment: as §1; summary of the method: as §2
[18] = substrate: O=C(O)CC[C@H](NC(=O)Oc1ccc(N(CCCl)CCCl)c(F)c1)C(=O)O; experiment: as §4; summary of the method: as §2
[19] = substrate: O=C(O)CC[C@H](NC(=O)Oc1ccc(N(CCBr)CCBr)c(F)c1)C(=O)O; experiment: as §3; summary of the method: as §2
[20] = substrate: O=C(O)CC[C@H](NC(=O)Oc1ccc(N(CCI)CCI)c(F)c1)C(=O)O; experiment: as §3; summary of the method: as §2
[21] = substrate: O=C(O)CC[C@H](NC(=O)Oc1ccc(N(CCCl)CCCl)c(Cl)c1)C(=O)O; experiment: as §3; summary of the method: as §2

Row | Molecule | IC50 (LoVo) [µM] | k cat [1] [s⁻¹] | Ratio [2] | half-life [3] [min] | also measured
1 | Cc1cc(N(CCCl)CCCl)ccc1OC(=O)N[C@@H](CCC(=O)O)C(=O)O | 437 | 13 | 0.6 | 33 | –
2 | O=C(O)CC[C@H](NC(=O)Oc1ccc(N(CCCl)CCCl)cc1Cl)C(=O)O | 86.7 | 50.5 | 0.7 | 186 | –
3 | O=C(O)CC[C@H](NC(=O)Nc1ccc(N(CCCl)CCCl)c(Cl)c1)C(=O)O | 330 | 9.4 | 7.8 | 2.8 | –
4 | O=C(O)CC[C@H](NC(=O)Nc1ccc(N(CCCl)CCCl)c(F)c1)C(=O)O | > 500 | 9.3 | 3.4 | 6.8 | –
5 | O=C(O)CC[C@H](NC(=O)Oc1ccc(N(CCBr)CCBr)c(F)c1)C(=O)O | 46.2 | – | – | – | k cat [4]: Not substrate; Ratio [5]: inactive
6 | O=C(O)CC[C@H](NC(=O)Oc1ccc(N(CCI)CCI)cc1)C(=O)O | 47.2 | 29.5 | 14.8 | – | –
7 | O=C(O)CC[C@H](NC(=O)Oc1ccc(N(CCBr)CCBr)cc1)C(=O)O | 9.4 | 60 | – | – | –
8 | O=C(O)CC[C@H](NC(=O)Nc1ccc(N(CCBr)CCBr)c(F)c1)C(=O)O | 298 | 14.5 | 2.7 | – | –
9 | Cc1cc(OC(=O)N[C@@H](CCC(=O)O)C(=O)O)ccc1N(CCCl)CCCl | 116 | 30 | 2.3 | 1.6 | –
10 | CC(C)c1cc(OC(=O)N[C@@H](CCC(=O)O)C(=O)O)ccc1N(CCCl)CCCl | 36.7 | 12.6 | 0.2 | 2.2 | –
11 | O=C(O)CC[C@H](NC(=O)Oc1ccc(N(CCCl)CCCl)c(Cl)c1)C(=O)O | 9.4 | – | – | 1.7 | k cat [4]: Not substrate; Ratio [5]: inactive
12 | O=C(O)CC[C@H](NC(=O)Oc1ccc(N(CCCl)CCCl)c(F)c1)C(=O)O | 53 | – | – | 19 | k cat [6]: Unstable; Ratio [7]: Unstable
13 | O=C(O)CC[C@H](NC(=O)Oc1ccc(N(CCI)CCI)c(F)c1)C(=O)O | 24.5 | – | – | – | k cat [4]: Not substrate; Ratio [5]: inactive
14 | N#Cc1cc(NC(=O)N[C@@H](CCC(=O)O)C(=O)O)ccc1N(CCCl)CCCl | > 500 | 8.4 | 1 | 61 | –
15 | B1 | – | – | – | – | Km [8]: 56 µM; Km [9]: 1.2 µM; Km [10]: 2.7 µM; Km [11]: 76.5 µM; Km [12]: 6.2 µM; Km [13]: 13 µM; Km [14]: 2 µM; Km [15]: 8.3 µM; Km [16]: 23.5 µM; Km [17]: 5.4 µM; Km [18]: Unstable; Km [19]: Not substrate; Km [20]: Not substrate; Km [21]: Not substrate
